Columns and labels:
Acetylcholinesterase = Acetylcholinesterase (Homo sapiens, UniProt P22303); assay: Inhibition of human recombinant AChE using acetylthiocholine iodide substrate incubated for 15 mins by spectrophotometry based Ellman's method
Homo sapiens [1] = organism: Homo sapiens; assay: Selectivity index, ratio of IC50 for human recombinant BuChE to IC50 for human recombinant AChE
Cholinesterase = Cholinesterase (Homo sapiens, UniProt P06276); assay: Inhibition of human recombinant BuChE using butyrylthiocholine iodide substrate incubated for 15 mins by spectrophotometry based Ellman's method
Rattus norvegicus = assay: Antagonism of scopolamine-induced passive avoidance in Wistar rat assessed as latency of visiting dark box measured for 5 mins at 1 mg/kg, po dosed 30 mins after scopolamine challenge and measured 1 hr post dose; format: functional
Procedure, shortened: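 Rats, 10 per compound. Scopolamine 1 mg/kg ip given 30 min before the test compound (1 mg/kg oral). One hour after dosing, rats placed in the illuminated compartment with the door closed for 30 s habituation. Door then opens automatically and latency to enter the dark box is timed over 5 min. Antagonism (%) is scaled against the latency difference between no-scopolamine and scopolamine-only groups, taken as 100%.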

Homo sapiens [2] = organism: Homo sapiens; assay: Selectivity index, ratio of IC50 for human recombinant AChE to IC50 for human recombinant BuChE
Procedure, shortened: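 Modified Ellman assay in Tris-HCl pH 8.0 with DTNB (0.34 mM final). Human recombinant AChE (0.4 U/mL solution) with acetylthiocholine iodide; human recombinant BuChE (1.6 U/mL solution) with butyrylthiocholine iodide (1.5 mM final). 15 min at 27 °C, read at 412 nm against enzyme-free blank and inhibitor-free control, in triplicate. IC50s fitted by sigmoidal Hill slope; ratio of the two IC50s.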

Cholinesterase, sequence (P06276 whole entry): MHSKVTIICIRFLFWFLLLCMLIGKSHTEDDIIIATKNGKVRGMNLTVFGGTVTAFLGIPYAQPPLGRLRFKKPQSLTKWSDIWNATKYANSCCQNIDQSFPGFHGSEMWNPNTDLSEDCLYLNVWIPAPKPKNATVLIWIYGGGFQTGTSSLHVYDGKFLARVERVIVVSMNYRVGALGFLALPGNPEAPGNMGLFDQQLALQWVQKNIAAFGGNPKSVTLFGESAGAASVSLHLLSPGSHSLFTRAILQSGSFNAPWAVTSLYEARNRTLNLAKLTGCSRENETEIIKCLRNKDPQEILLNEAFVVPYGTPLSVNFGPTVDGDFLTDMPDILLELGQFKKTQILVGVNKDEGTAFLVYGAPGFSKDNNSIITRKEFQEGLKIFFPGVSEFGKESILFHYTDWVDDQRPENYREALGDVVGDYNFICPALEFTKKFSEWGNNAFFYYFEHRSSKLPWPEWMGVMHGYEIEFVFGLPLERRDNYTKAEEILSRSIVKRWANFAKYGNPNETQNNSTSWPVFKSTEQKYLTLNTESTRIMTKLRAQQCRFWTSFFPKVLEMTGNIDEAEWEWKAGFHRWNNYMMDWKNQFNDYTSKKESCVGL
Acetylcholinesterase, sequence (P22303 whole entry): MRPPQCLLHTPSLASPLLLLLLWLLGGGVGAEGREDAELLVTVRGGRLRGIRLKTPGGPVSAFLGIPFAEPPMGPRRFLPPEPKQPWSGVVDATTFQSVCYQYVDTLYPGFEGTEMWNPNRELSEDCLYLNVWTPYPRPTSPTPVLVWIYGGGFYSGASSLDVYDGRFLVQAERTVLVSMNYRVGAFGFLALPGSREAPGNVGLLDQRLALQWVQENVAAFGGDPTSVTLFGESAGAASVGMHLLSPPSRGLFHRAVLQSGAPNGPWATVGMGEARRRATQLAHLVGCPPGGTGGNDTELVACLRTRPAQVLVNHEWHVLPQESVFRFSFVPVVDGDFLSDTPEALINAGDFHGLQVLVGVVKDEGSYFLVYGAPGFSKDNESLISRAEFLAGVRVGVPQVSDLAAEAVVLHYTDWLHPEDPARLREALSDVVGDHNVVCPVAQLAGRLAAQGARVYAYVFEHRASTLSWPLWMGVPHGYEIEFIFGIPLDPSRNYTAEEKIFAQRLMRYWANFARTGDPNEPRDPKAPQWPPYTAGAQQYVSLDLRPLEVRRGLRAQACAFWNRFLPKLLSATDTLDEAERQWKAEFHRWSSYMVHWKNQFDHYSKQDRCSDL

Row | SMILES | IC50 (Acetylcholinesterase) [µM] | Ratio IC50 (Homo sapiens [1]) | IC50 (Cholinesterase) [µM] | inhibition in vivo at 1 mg/kg (Rattus norvegicus) [%] | Ratio IC50 (Homo sapiens [2])
1 | O=c1oc2cc(OCCN3CCN(Cc4ccccc4)CC3)ccc2c2c1CCCC2 | 1.3 | 24.6 | 32 | – | –
2 | COc1cccc(CN2CCN(CCOc3ccc4c(c3)oc(=O)c3ccccc34)CC2)c1 | 11.4 | > 3 | > 40 | – | –
3 | O=c1oc2cc(OCCCN3CCC(Cc4ccccc4)CC3)ccc2c2c1CCCC2 | 4.3 | > 9 | > 40 | – | –
4 | C[C@@H](c1ccc2c(c1)oc(=O)c1ccccc12)N(C)C | – | 2.1 | – | 71 | –
5 | O=c1oc2cc(OCCCCN3CCN(Cc4ccccc4)CC3)ccc2c2ccccc12 | 8.2 | > 4 | > 40 | – | –
6 | CN(CCCOc1ccc2c(c1)oc(=O)c1ccccc12)Cc1ccccc1 | 8.5 | 1.7 | 14.9 | – | –
7 | COc1cc(C(C)N(C)C)cc2oc(=O)c3ccccc3c12 (racemic) | – | 7.5 | – | 71 | –
8 | CN(CCCCOc1ccc2c(c1)oc(=O)c1ccccc12)Cc1ccccc1 | 1.1 | 5.9 | 6.5 | 62 | –
9 | CCN(C)C(=O)Oc1cccc([C@H](C)N(C)C)c1 (racemic) [RIVASTIGMINE] | – | – | – | 85 | –
10 | COc1cccc(CC2CCN(CCOc3ccc4c5c(c(=O)oc4c3)CCCC5)CC2)c1 | 37.2 | > 1 | > 40 | – | –
11 | CC(c1ccc2c(c1)oc(=O)c1ccccc12)N(C)C (racemic) | – | 1.6 | – | 70 | –
12 | CN(CCOc1ccc2c3c(c(=O)oc2c1)CCCC3)Cc1ccccc1 | 2.8 | > 14 | > 40 | – | –
13 | CN(CCOc1ccc2c(c1)oc(=O)c1ccccc12)Cc1ccccc1 | 6.7 | 2.1 | 14.1 | – | –
14 | CN(CCCOc1ccc2c3c(c(=O)oc2c1)CCCC3)Cc1ccccc1 | 2.1 | 7.6 | 15.9 | – | –
15 | O=c1oc2cc(OCCCN3CCN(Cc4ccccc4)CC3)ccc2c2c1CCCC2 | 0.9 | 3.4 | 3.1 | 58 | –
16 | O=c1oc2cc(OCCCN3CCN(Cc4ccccc4)CC3)ccc2c2ccccc12 | 0.8 | 4.6 | 3.7 | 85 | –
17 | O=c1oc2cc(OCCN3CCN(Cc4ccccc4)CC3)ccc2c2ccccc12 | 0.9 | 13.4 | 12.1 | – | –
18 | O=c1oc2cc(OCCN3CCC(Cc4ccccc4)CC3)ccc2c2ccccc12 | 20 | > 2 | > 40 | – | –
19 | COc1cccc(CN2CCN(CCCCOc3ccc4c(c3)oc(=O)c3ccccc34)CC2)c1 | 21.3 | > 1 | > 40 | – | –
20 | CCN(C)C(=O)Oc1cc(C(C)N(C)C)c2c(c1)oc(=O)c1ccccc12 (racemic) | > 40 | – | – | – | > 4
21 | O=c1oc2cc(OCCN3CCC(Cc4ccccc4)CC3)ccc2c2c1CCCC2 | 8.1 | > 5 | > 40 | – | –
22 | COc1cccc(CC2CCN(CCOc3ccc4c(c3)oc(=O)c3ccccc34)CC2)c1 | 29.3 | > 1 | > 40 | – | –
23 | O=c1oc2cc(OCCCCN3CCC(Cc4ccccc4)CC3)ccc2c2ccccc12 | 14.2 | > 2 | > 40 | – | –

Row | SMILES | IC50 (Acetylcholinesterase) [µM] | Ratio IC50 (Homo sapiens [1]) | IC50 (Cholinesterase) [µM] | inhibition in vivo at 1 mg/kg (Rattus norvegicus) [%] | Ratio IC50 (Homo sapiens [2])
24 | COc1cccc(CN(C)CCCCOc2ccc3c4c(c(=O)oc3c2)CCCC4)c1 | 1.7 | > 23 | > 40 | – | –
25 | COc1cccc(CN(C)CCCOc2ccc3c4c(c(=O)oc3c2)CCCC4)c1 | 2.7 | > 14 | > 40 | – | –
26 | O=c1oc2cc(OCCCCN3CCN(Cc4ccccc4)CC3)ccc2c2c1CCCC2 | 6.4 | 2.3 | 14.6 | – | –
27 | COc1cc(C(C)N(C)C)c2c(c1)oc(=O)c1ccccc12 (racemic) | – | 1.6 | – | – | –
28 | COc1cccc(CC2CCN(CCCCOc3ccc4c(c3)oc(=O)c3ccccc34)CC2)c1 | 27.4 | > 1 | > 40 | – | –
29 | COc1cccc(CC2CCN(CCCOc3ccc4c(c3)oc(=O)c3ccccc34)CC2)c1 | 18.5 | > 2 | > 40 | – | –
30 | COc1cc2c(cc1OC)C(=O)C(CC1CCN(Cc3ccccc3)CC1)C2 (configuration not stated) [DONEPEZIL] | – | – | – | 58 | –
31 | CC(c1cc(O)c2c(c1)oc(=O)c1ccccc12)N(C)C (racemic) | – | – | – | 49 | 4.5
32 | COc1cccc(CN(C)CCOc2ccc3c4c(c(=O)oc3c2)CCCC4)c1 | 6 | > 6 | > 40 | – | –
33 | COc1cccc(CN2CCN(CCCOc3ccc4c5c(c(=O)oc4c3)CCCC5)CC2)c1 | 6.2 | 2.9 | 18.4 | – | –
34 | CC(c1cc(O)cc2oc(=O)c3ccccc3c12)N(C)C (racemic) | – | > 1 | > 40 | – | –
35 | COc1cccc(CN(C)CCCCOc2ccc3c(c2)oc(=O)c2ccccc23)c1 | 8.3 | 2.1 | 17.6 | – | –
36 | COc1cccc(CN(C)CCCOc2ccc3c(c2)oc(=O)c2ccccc23)c1 | 20.9 | 1.4 | 29.2 | – | –
37 | COc1cccc(CN2CCN(CCCCOc3ccc4c5c(c(=O)oc4c3)CCCC5)CC2)c1 | 8.7 | 2.7 | 23.4 | – | –
38 | COc1cccc(CN(C)CCOc2ccc3c(c2)oc(=O)c2ccccc23)c1 | 18.4 | 1.8 | 33.2 | – | –
39 | COc1cccc(CC2CCN(CCCCOc3ccc4c5c(c(=O)oc4c3)CCCC5)CC2)c1 | 13.7 | 2 | 27.8 | – | –
40 | CN(CCCCOc1ccc2c3c(c(=O)oc2c1)CCCC3)Cc1ccccc1 | 1 | 18.9 | 18.9 | 65 | –
41 | O=c1oc2cc(OCCCCN3CCC(Cc4ccccc4)CC3)ccc2c2c1CCCC2 | 9.2 | 2.2 | 20.1 | – | –
42 | COc1cccc(CN2CCN(CCOc3ccc4c5c(c(=O)oc4c3)CCCC5)CC2)c1 | 7.3 | > 5 | > 40 | – | –
43 | O=c1oc2cc(OCCCN3CCC(Cc4ccccc4)CC3)ccc2c2ccccc12 | 4.1 | 5.2 | 21.3 | – | –
44 | COc1cccc(CC2CCN(CCCOc3ccc4c5c(c(=O)oc4c3)CCCC5)CC2)c1 | 4.9 | > 8 | > 40 | – | –
45 | COc1cccc(CN2CCN(CCCOc3ccc4c(c3)oc(=O)c3ccccc34)CC2)c1 | 18 | > 2 | > 40 | – | –

From ChEMBL document CHEMBL3351711, “Design, synthesis and biological evaluation of novel 6H-benzo[c]chromen-6-one, and 7,8,9,10-tetrahydro-benzo[c]chromen-6-one derivatives as potential cholinesterase inhibitors” (Bioorg Med Chem, 2014)
